Laboratory results reported in ChEMBL document CHEMBL4196053, “Endoperoxide-8-aminoquinoline hybrids as dual-stage antimalarial agents with enhanced metabolic stability” (Eur J Med Chem, 2018).
pEC50: −log10 of the molar value. Active and inactive are the calls of the source. The calls are words filed in the database; no cut-off is given here.

Columns and labels:
Plasmodium falciparum = experiment: Antiplasmodial activity against chloroquine resistant Plasmodium falciparum W2 erythrocytic ring stage after 48 hrs using hypoxanthine by flow cytometric analysis; assay type: functional, organism-based; conditions: W2, 48 h
Summary of the method: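 Ring-stage W2 P. falciparum synchronized with 5% sorbitol, about 1% parasitemia in human erythrocytes. Cells fixed in 2% formaldehyde, stained with 1 nM YOYO-1, infected cells counted by flow cytometry. IC50 taken against untreated controls; two experiments, four replicates each.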

Plasmodium berghei [1] = experiment: Antiplasmodial activity against luciferase expressing Plasmodium berghei sporozoites infected in human HuH7 cells at 10 uM preincubated for 1 hr followed by parasite infection measured after 48 hrs by bioluminescence analysis relative to control; assay type: functional
Summary of the method: (§1)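 Huh-7 hepatoma cells (1.0 × 10^4/well) seeded the day before. Compound-containing medium added about 1 h before infection with fresh firefly luciferase-expressing P. berghei sporozoites from Anopheles stephensi salivary glands, then spun 1700 g for 5 min. DMSO vehicle in controls. Parasite load read by bioluminescence 48 h post-infection. Initial screen at fixed concentrations; EC50 from nonlinear regression of normalized dose-response data.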

Huh-7 = experiment: Cytotoxicity against human HuH7 cells assessed as reduction in cell viability at 10 uM after 48 hrs by Alamar blue assay; assay type: cell-based; conditions: huh-7, 48 h
Summary of the method: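 Huh-7 cells seeded and infected with P. berghei sporozoites as in the liver-stage assay, with compound added about 1 h before infection and DMSO vehicle in controls. Host cell viability read by AlamarBlue fluorescence 48 h post-infection.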

Plasmodium berghei [2] = experiment: Antiplasmodial activity against luciferase expressing Plasmodium berghei sporozoites infected in human HuH7 cells at 2 uM preincubated for 1 hr followed by parasite infection measured after 48 hrs by bioluminescence analysis relative to control; assay type: functional; summary of the method: as §1
[3] = Selectivity index, ratio of CC50 for human Caco2 cells to IC50 for chloroquine resistant Plasmodium falciparum W2 erythrocytic ring stage; assay type: toxicity; conditions: Caco-2 cells, read-out: Ratio CC50/IC50
Plasmodium berghei [4] = experiment: Antiplasmodial activity against luciferase expressing Plasmodium berghei infected in human HuH7 cells preincubated for 1 hr followed by parasite infection measured after 48 hrs by bioluminescence analysis; assay type: functional, organism-based; conditions: Huh-7; summary of the method: as §1
[5] = Half life in rat liver microsomes at […] in presence of NADPH by HPLC analysis; assay type: ADME, microsome
[6] = Cytotoxicity against human Caco2 cells assessed as reduction in cell viability after 72 hrs by neutral red dye based assay; conditions: Caco-2 cells
Summary of the method: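 CaCo-2 cells grown in RPMI-1640 with 10% FBS and antibiotic-antimycotic at 37°C, 5% CO2. Exposed once confluent for 72 h to compound diluted in medium, organic solvent ≤1%. Medium then removed and cells washed with PBS.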

[7] = Intrinsic clearance in rat liver microsomes assessed per mg protein at […] in presence of NADPH by HPLC analysis; assay type: ADME, microsome; conditions: read-out: CLH

Structure (SMILES) | pEC50 (Plasmodium falciparum) | Activity (Plasmodium berghei [1]) | Activity (Huh-7) | Activity (Plasmodium berghei [2]) | selectivity ratio [3] | pEC50 (Plasmodium berghei [4]) | half-life [5] [min] | CC50 at 72 h [6] [µM] | microsomal CLint [7] [µL/min/mg]
COc1cc(NC(C)CCCNCC2CCC3(CC2)OOC2(OO3)C3CC4CC(C3)CC2C4)c2ncccc2c1-c1ccc(F)cc1 (stereo unspecified) | 7.00 | Active | Toxic | Active | – | – | – | – | –
COc1cc(NC(C)CCCNC(=O)C2CCC3(CC2)OOC2(OO3)C3CC4CC(C3)CC2C4)c2ncccc2c1-c1ccc(C(F)(F)F)cc1 (stereo unspecified) | 7.22 | Active | Non-Toxic | >50% | > 1000 | 5.39 | 100 | > 50 | 13.9
COc1cc(NCCCCNC(=O)C2CCC3(CC2)OOC2(OO3)C3CC4CC(C3)CC2C4)c2ncccc2c1-c1ccc(F)cc1 (stereo unspecified) | 7.82 | Active | Non-Toxic | >50% | – | 5.95 | 15 | 10.2 | 92.4
CCOC(=O)C1CCC2(CC1)OOC1(OO2)C2CC3CC(C2)CC1C3 (stereo unspecified) | – | – | – | – | – | 4.76 | – | – | –
C[C@@H]1CC[C@H]2[C@@H](C)C(=O)O[C@@H]3O[C@@]4(C)CC[C@@H]1[C@]32OO4 [ARTEMISININ] | 8.00 | – | – | – | – | – | – | – | –
COc1cc(NC(C)CCCN)c2ncccc2c1-c1ccc(C)cc1 (stereo unspecified) | 5.63 | – | – | – | – | 5.27 | – | – | –
COc1cc(NCCCCCNC(=O)C2CCC3(CC2)OOC2(OO3)C3CC4CC(C3)CC2C4)c2ncccc2c1-c1ccc(F)cc1 (stereo unspecified) | 7.77 | Active | Non-Toxic | >50% | – | 5.79 | 25 | – | 55.4
COc1cc(NC(C)CCCNC(=O)C2CCC3(CC2)OOC2(OO3)C3CC4CC(C3)CC2C4)c2ncccc2c1Br (stereo unspecified) | 7.80 | Active | Toxic | >50% | – | – | 14 | – | 99
COc1cc(NC(C)CCCNC(=O)C2CCC3(CC2)OOC2(OO3)C3CC4CC(C3)CC2C4)c2ncccc2c1-c1ccc(F)cc1 (stereo unspecified) | 7.24 | Active | Non-Toxic | >50% | > 1000 | 5.62 | 40 | > 50 | 34.6
COc1cc(NC(=O)C2CCC3(CC2)OOC2(OO3)C3CC4CC(C3)CC2C4)c2ncccc2c1-c1ccc(Cl)cc1 (stereo unspecified) | 5.38 | 37% | – | – | – | – | 125 | – | 11.1
COc1cc(NC(C)CCCNCC2CCC3(CC2)OOC2(OO3)C3CC4CC(C3)CC2C4)c2ncccc2c1-c1ccoc1 (stereo unspecified) | 6.92 | Active | Toxic | Active | – | – | – | – | –
COc1cc(NCCCNC(=O)C2CCC3(CC2)OOC2(OO3)C3CC4CC(C3)CC2C4)c2ncccc2c1-c1ccc(F)cc1 (stereo unspecified) | 7.82 | Active | Non-Toxic | >50% | – | 5.58 | 35 | – | 39.6
COc1cc(NC(C)CCCNCC2CCC3(CC2)OOC2(OO3)C3CC4CC(C3)CC2C4)c2ncccc2c1-c1ccccc1 (stereo unspecified) | 7.04 | Active | Toxic | Active | – | – | – | – | –
